Data from ChEMBL document CHEMBL2021854, “2-Aminopyrimidine based 4-aminoquinoline anti-plasmodial agents. Synthesis, biological activity, structure-activity relationship and mode of action studies” (Eur J Med Chem, 2012).

Tests used:
Human alphaherpesvirus 3 [1] = assay: Antiviral activity against […] expressing thymidine kinase infected in HEL cells assessed as reduction of virus plaque formation after 4 days; type: functional, cell-based; settings: Human alphaherpesvirus 3, strain Oka vaccine, 96 h
HeLa = assay: Cytotoxicity against human HeLa cells assessed as cell viability by colorimetric formazan-based MTS assay
[2] = test system: Vesicular stomatitis virus; assay: Antiviral activity against Vesicular stomatitis virus infected in HEL cells assessed as inhibition of virus-induced cytopathogenicity after 4 days; type: functional, organism-based; settings: 96 h
Summary of the method: (§1)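 Confluent HEL or HeLa monolayers infected with 100 CCID50 of virus in the presence of varying compound concentrations.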

[3] = Cytotoxicity against human HEL cells assessed as minimum compound concentration required to causes microscopically detectable alteration of normal cell morphology; type: cell-based
Summary of the method: (§2)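 Confluent, non-proliferating cell cultures were exposed to the compounds. The endpoint was the minimum concentration producing a microscopically detectable alteration of normal cell morphology.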

[4] = test system: Respiratory syncytial virus; assay: Antiviral activity against Respiratory syncytial virus infected in human HeLa cells assessed as inhibition of virus-induced cytopathogenicity after 4 days; type: functional, organism-based; settings: 96 h
Summary of the method: (§3)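 Confluent HEL, Vero or HeLa monolayers were inoculated with 100 CCID50 of virus in the presence of varying concentrations of compound. Cytopathicity was scored when it reached completion in untreated, virus-infected control cultures.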

Punta Toro virus = assay: Antiviral activity against Punta Toro virus infected in african green monkey Vero cells assessed as inhibition of virus-induced cytopathogenicity after 4 days; type: functional, organism-based; settings: 96 h; summary of the method: as §3
[5] = Cytotoxicity against african green monkey Vero cells assessed as minimum compound concentration required to causes microscopically detectable alteration of normal cell morphology; type: cell-based; settings: chlorocebus sabaeus; summary of the method: as §2
Human respirovirus 3 = assay: Antiviral activity against Parainfluenza-3 virus infected in african green monkey Vero cells assessed as inhibition of virus-induced cytopathogenicity after 4 days; type: functional, organism-based; settings: Human respirovirus 3, Vero, 96 h; summary of the method: as §3
[6] = Cytotoxicity against human HeLa cells assessed as minimum compound concentration required to causes microscopically detectable alteration of normal cell morphology; type: cell-based; summary of the method: as §2
[7] = test system: Vesicular stomatitis virus; assay: Antiviral activity against Vesicular stomatitis virus infected in HeLa cells assessed as inhibition of virus-induced cytopathogenicity after 4 days; type: functional, organism-based; settings: 96 h; summary of the method: as §1
Coxsackievirus B4 [8] = assay: Antiviral activity against Coxsackie virus B4 infected in human HeLa cells assessed as inhibition of virus-induced cytopathogenicity after 4 days; type: functional, organism-based; settings: Enterovirus B, 96 h; summary of the method: as §3
Sindbis virus = assay: Antiviral activity against Sindbis virus infected in african green monkey Vero cells assessed as inhibition of virus-induced cytopathogenicity after 4 days; type: functional, organism-based; settings: 96 h; summary of the method: as §3
Coxsackievirus B4 [9] = assay: Antiviral activity against Coxsackie virus B4 infected in african green monkey Vero cells assessed as inhibition of virus-induced cytopathogenicity after 4 days; type: functional, organism-based; settings: Enterovirus B, 96 h; summary of the method: as §3
[10] = test system: Mammalian orthoreovirus 1; assay: Antiviral activity against Reovirus-1 infected in african green monkey Vero cells assessed as inhibition of virus-induced cytopathogenicity after 4 days; type: functional, organism-based; settings: Mammalian orthoreovirus 1, Vero, 96 h; summary of the method: as §3
Plasmodium falciparum [11] = assay: Antiplasmodial activity chloroquine-sensitive Plasmodium falciparum 3D7 infected in human A+ erythrocytes assessed as inhibition of [3H]-hypoxanthine incorporation after 24 hrs by scintillation counting; type: functional, organism-based
Plasmodium falciparum [12] = assay: Resistant factor, ratio of IC50 for chloroquine-resistant Plasmodium falciparum K1 to IC50 for chloroquine-sensitive Plasmodium falciparum 3D7; type: functional
Summary of the method: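 Resistance factor computed as IC50 against K1 divided by IC50 against 3D7, both from the [3H]hypoxanthine incorporation assay.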

Plasmodium falciparum [13] = assay: Antiplasmodial activity chloroquine-resistant Plasmodium falciparum K1 infected in human A+ erythrocytes assessed as inhibition of [3H]-hypoxanthine incorporation after 24 hrs by scintillation counting; type: functional, organism-based
[14] = Inhibition of beta-hematin formation assessed as Ferriprotoporphyrin IX biomineralisation at 1 mg/ml after 24 hrs; type: functional
Summary of the method: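 Hemin chloride (0.5 mg/ml in DMSO) mixed with 0.5 M sodium acetate buffer pH 4.4 and drug or solvent control, incubated 37 °C for 24 h. Pellet washed with DMSO to remove unreacted hemin, dissolved in 0.1 N NaOH, absorbance read at 405 nm; percent inhibition relative to control. Highest concentration tested 1 mg/ml.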

[15] = test system: Human immunodeficiency virus 1; assay: Antiviral activity against HIV1 infected in human CEM cells assessed as inhibition of virus-induced cytopathic effect after 4 days; type: functional, organism-based; settings: Human immunodeficiency virus 1, CCRF-CEM, 96 h
Summary of the method: (§4)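 CEM T-lymphocytes (~3 × 10^5 cells/ml) were infected with HIV-1 IIIB or HIV-2 ROD at ~100 CCID50, then immediately plated with a range of compound concentrations. Giant cell formation was scored microscopically after 4 days at 37 °C. Cytostatic activity was tested in parallel in uninfected CEM cells.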

[16] = Cytotoxicity against MDCK cells assessed as minimum compound concentration required to causes microscopically detectable alteration of normal cell morphology; type: cell-based, Canis lupus familiaris; settings: dog; summary of the method: as §2
[17] = test system: Feline infectious peritonitis virus; assay: Antiviral activity against FIPV infected in cat CRFK cells assessed as inhibition of virus-induced cytopathic effect after 4 days by colorimetric formazan-based MTS assay; type: functional, cell-based; settings: Alphacoronavirus 1, CRFK, 96 h
[18] = Cytotoxicity against cat CRFK cells assessed as cell viability by colorimetric formazan-based MTS assay; parameters: species or system Felis catus; settings: crfk
Felid alphaherpesvirus 1 = assay: Antiviral activity against Feline herpesvirus infected in cat CRFK cells assessed as inhibition of virus-induced cytopathic effect after 4 days by colorimetric formazan-based MTS assay; type: functional, organism-based; settings: Felid alphaherpesvirus 1, CRFK, 96 h
Influenza B virus [19] = assay: Antiviral activity against Influenza B virus infected in MDCK cells assessed as inhibition of virus-induced cytopathogenicity after 4 days by colorimetric formazan-based MTS assay; type: functional, organism-based; settings: 96 h
Influenza B virus [20] = assay: Antiviral activity against Influenza B virus infected in MDCK cells assessed as reduction visual scoring of virus-induced cytopathogenicity after 4 days; type: functional, organism-based; settings: 96 h
Summary of the method: (§5)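 MDCK monolayers infected with 100 CCID50 of influenza A (H1N1 or H3N2) or influenza B, with varying compound concentrations. Cytopathicity read when untreated infected controls reached complete CPE.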

Influenza A virus [21] = assay: Antiviral activity against Influenza A virus H3N2 infected in MDCK cells assessed as inhibition of virus-induced cytopathogenicity after 4 days by colorimetric formazan-based MTS assay; type: functional, organism-based; settings: 96 h
Human betaherpesvirus 5 [22] = assay: Antiviral activity against Cytomegalovirus AD-169 infected in HEL cells assessed as inhibition of virus plaque formation after 4 days; type: functional, organism-based; settings: Human betaherpesvirus 5, AD169, HEL, 96 h
[23] = test system: Human immunodeficiency virus 2; assay: Antiviral activity against HIV2 infected in human CEM cells assessed as inhibition of virus-induced cytopathic effect after 4 days; type: functional, organism-based; settings: Human immunodeficiency virus 2, CCRF-CEM, 96 h; summary of the method: as §4
MDCK = assay: Cytotoxicity against MDCK cells assessed as cell viability by colorimetric formazan-based MTS assay; parameters: species or system Canis lupus familiaris; settings: dog, mdck
Summary of the method: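 Cytotoxicity on MDCK cells; 50% cytotoxic concentration from cell viability measured by colorimetric formazan-based MTS assay.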

[24] = Selectivity index, ratio of CC50 for MDCK cells to IC50 for chloroquine-resistant Plasmodium falciparum K1; type: functional
Summary of the method: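 Selectivity index computed as MTS-based CC50 on MDCK cells divided by IC50 against P. falciparum K1.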

Human alphaherpesvirus 1 [25] = assay: Antiviral activity against HSV1 KOS infected in HEL cells assessed as inhibition of virus-induced cytopathogenicity after 4 days; type: functional, organism-based; settings: Human alphaherpesvirus 1, KOS, 96 h; summary of the method: as §1
Influenza A virus [26] = assay: Antiviral activity against Influenza A virus H1N1 infected in MDCK cells assessed as inhibition of virus-induced cytopathogenicity after 4 days by colorimetric formazan-based MTS assay; type: functional, organism-based; settings: 96 h
Influenza A virus [27] = assay: Antiviral activity against Influenza A virus H1N1 infected in MDCK cells assessed as reduction visual scoring of virus-induced cytopathogenicity after 4 days; type: functional, organism-based; settings: 96 h; summary of the method: as §5
Human alphaherpesvirus 1 [28] = assay: Antiviral activity against thymidine kinase-deficient acyclovir-resistant HSV1 KOS infected in HEL cells assessed as inhibition of virus-induced cytopathogenicity after 4 days; type: functional, organism-based; settings: Human alphaherpesvirus 1, KOS, 96 h; summary of the method: as §1
Human alphaherpesvirus 2 = assay: Antiviral activity against HSV2 G infected in HEL cells assessed as inhibition of virus-induced cytopathogenicity after 4 days; type: functional, organism-based; settings: Human alphaherpesvirus 2, strain G, 96 h; summary of the method: as §3
Influenza A virus [29] = assay: Antiviral activity against Influenza A virus H3N2 infected in MDCK cells assessed as reduction visual scoring of virus-induced cytopathogenicity after 4 days; type: functional, organism-based; settings: 96 h; summary of the method: as §5
Human betaherpesvirus 5 [30] = assay: Antiviral activity against Human cytomegalovirus Davis infected in HEL cells assessed as inhibition of virus plaque formation after 4 days; type: functional, organism-based; settings: Human betaherpesvirus 5, Davis, 96 h
Human alphaherpesvirus 3 [31] = assay: Antiviral activity against thymidine kinase-deficient […] infected in HEL cells assessed as reduction of virus plaque formation after 4 days; type: functional, organism-based; settings: Human alphaherpesvirus 3, 07-1, HEL, 96 h

Row | SMILES | EC50 (Human alphaherpesvirus 3 [1]) [µM] | CC50 (HeLa) [µM] | EC50 [2] [µM] | MCC [3] [µM] | EC50 [4] [µM] | EC50 (Punta Toro virus) [µM] | MCC [5] [µM] | EC50 (Human respirovirus 3) [µM] | MCC [6] [µM] | EC50 [7] [µM] | EC50 (Coxsackievirus B4 [8]) [µM] | EC50 (Sindbis virus) [µM] | EC50 (Coxsackievirus B4 [9]) [µM] | EC50 [10] [µM] | IC50 (Plasmodium falciparum [11]) [µM] | Ratio IC50 (Plasmodium falciparum [12]) | IC50 (Plasmodium falciparum [13]) [µM] | further results
1 | O=c1[nH]c(=O)n([C@H]2C[C@H](O)[C@@H](CO)O2)cc1/C=C/Br [BRIVUDINE] | 0.019 | 362 | > 250 | > 250 | – | – | – | – | – | – | – | – | – | – | – | – | – | –
2 | Nc1ncnc2c1ncn2C[C@H](O)CO [(S)-DHPA] | – | – | – | – | 6 | > 250 | > 250 | > 250 | > 250 | 22 | 29 | > 250 | > 250 | 250 | – | – | – | –
3 | Cc1nc(NCCCNc2ccnc3cc(Cl)ccc23)nc(-c2ccc([N+](=O)[O-])cc2)c1C(=O)OC(C)C | – | – | – | – | – | – | – | – | – | – | – | – | – | – | 0.5 | 0.3518 | 0.176 | inhibition [14]: 94%
4 | CCOC(=O)c1c(C)nc(NCCCCCCCCCCNc2ccnc3cc(Cl)ccc23)nc1-c1ccccc1 | – | – | – | – | – | – | – | – | – | – | – | – | – | – | 1.78 | 0.2744 | 0.488 | –
5 | Cc1nc(NCCNc2ccnc3cc(Cl)ccc23)nc(-c2ccccc2[N+](=O)[O-])c1C(=O)OC(C)C | > 20 | 24.4 | > 20 | 100 | > 100 | > 20 | 100 | > 20 | > 100 | > 100 | > 100 | > 20 | > 20 | > 20 | 0.173 | 0.5555 | 0.096 | EC50 [15]: > 10 µM; MCC [16]: ≥ 800 nM; EC50 [17]: > 100 µM; CC50 [18]: > 100 µM; EC50 (Felid alphaherpesvirus 1): > 100 µM; EC50 (Influenza B virus [19]): > 0.8 µM; EC50 (Influenza B virus [20]): > 0.8 µM; EC50 (Influenza A virus [21]): > 0.8 µM; EC50 (Human betaherpesvirus 5 [22]): > 20 µM; EC50 [23]: > 2 µM; CC50 (MDCK): 2.2 µM; Ratio CC50/IC50 [24]: 22.9; EC50 (Human alphaherpesvirus 1 [25]): > 20 µM; EC50 (Influenza A virus [26]): > 0.8 µM; EC50 (Influenza A virus [27]): > 0.8 µM; EC50 (Human alphaherpesvirus 1 [28]): > 20 µM; EC50 (Human alphaherpesvirus 2): > 100 µM; EC50 (Influenza A virus [29]): > 0.8 µM; EC50 (Human betaherpesvirus 5 [30]): > 20 µM; EC50 (Human alphaherpesvirus 3 [31]): > 20 µM
